Columns and labels:
Assay type in all cases: functional
M14 = experiment: Growth inhibition of human M14 cells at 10 uM relative to control; settings: values are per cent of control
How it was run: (§1)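 Single-dose preliminary screen in the NCI human cancer cell line panel, run by the NIH. Percent inhibition of cell line growth was calculated by comparison with untreated samples.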

COLO 205 = experiment: Growth inhibition of human COLO205 cells at 10 uM relative to control; settings: values are per cent of control; how it was run: as §1
OVCAR-4 = experiment: Growth inhibition of human OVCAR4 cells at 10 uM relative to control; settings: values are per cent of control; how it was run: as §1
cells [1] = settings: Homo sapiens, Cancer cell lines
KM12 = experiment: Growth inhibition of human KM12 cells at 10 uM relative to control; settings: values are per cent of control; how it was run: as §1
EKVX = experiment: Growth inhibition of human EKVX cells at 10 uM relative to control; settings: values are per cent of control; how it was run: as §1
NCI-H322M = experiment: Growth inhibition of human NCI-H322M cells at 10 uM relative to control; settings: values are per cent of control; how it was run: as §1
SK-MEL-5 = experiment: Growth inhibition of human SK-MEL-5 cells at 10 uM relative to control; settings: values are per cent of control; how it was run: as §1
CAKI-1 = experiment: Growth inhibition of human Caki1 cells at 10 uM relative to control; settings: values are per cent of control; how it was run: as §1
A498 = experiment: Growth inhibition of human A498 cells at 10 uM relative to control; settings: values are per cent of control; how it was run: as §1
NCI-H522 = experiment: Growth inhibition of human NCI-H522 cells at 10 uM relative to control; settings: values are per cent of control; how it was run: as §1
[2] = Growth inhibition of human Hs 578T cells at 10 uM relative to control; settings: values are per cent of control; how it was run: as §1
K562 = experiment: Growth inhibition of human K562 cells at 10 uM relative to control; settings: values are per cent of control; how it was run: as §1
Malme-3M = experiment: Growth inhibition of human MALME-3M cells at 10 uM relative to control; settings: values are per cent of control; how it was run: as §1
U-251 = experiment: Growth inhibition of human U251 cells at 10 uM relative to control; settings: values are per cent of control
How it was run: (§2)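 Single-dose NCI human tumour cell line screen, run by the NIH. Percent inhibition of cell line growth was calculated by comparison with untreated samples.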

HOP-62 = experiment: Growth inhibition of human HOP62 cells at 10 uM relative to control; settings: values are per cent of control; how it was run: as §1
MOLT-4 = experiment: Growth inhibition of human MOLT4 cells at 10 uM relative to control; settings: values are per cent of control; how it was run: as §1
Melanoma cell = experiment: cells; settings: Homo sapiens
UACC-62 = experiment: Growth inhibition of human UACC62 cells at 10 uM relative to control; settings: values are per cent of control; how it was run: as §2
SK-MEL-28 = experiment: Growth inhibition of human SK-MEL-28 cells at 10 uM relative to control; settings: values are per cent of control; how it was run: as §1
IGROV-1 = experiment: Growth inhibition of human IGROV1 cells at 10 uM relative to control; settings: values are per cent of control; how it was run: as §1
MDA-MB-435 = experiment: Growth inhibition of human MDA-MB-435 cells at 10 uM relative to control; settings: values are per cent of control; how it was run: as §1
Leukemia cell = experiment: cells; settings: Homo sapiens
HL-60(TB) = experiment: Growth inhibition of human HL-60(TB) cells at 10 uM relative to control; settings: read-out: INH
How it was run: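 Single-dose cell line screen run by the NCI (NIH) in its human cancer cell line panel, which includes the leukemia line HL-60(TB). Percent growth inhibition was calculated by comparison with untreated samples.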

NCI-H460 = experiment: Growth inhibition of human NCI-H460 cells at 10 uM relative to control; settings: values are per cent of control; how it was run: as §1
CCRF-CEM = experiment: Growth inhibition of human CCRF-CEM cells at 10 uM relative to control; settings: values are per cent of control; how it was run: as §1
HOP-92 = experiment: Growth inhibition of human HOP92 cells at 10 uM relative to control; settings: values are per cent of control; how it was run: as §1
SNB-75 = experiment: Growth inhibition of human SNB75 cells at 10 uM relative to control; settings: values are per cent of control; how it was run: as §2
SNB-19 = experiment: Growth inhibition of human SNB19 cells at 10 uM relative to control; settings: values are per cent of control; how it was run: as §1
SK-MEL-2 = experiment: Growth inhibition of human SK-MEL-2 cells at 10 uM relative to control; settings: values are per cent of control; how it was run: as §1
cells [3] = settings: Homo sapiens, Cancer cell lines; remark: listed apart in the source
786-0 = experiment: Growth inhibition of human 786-0 cells at 10 uM relative to control; settings: values are per cent of control; how it was run: as §1
NCI-H226 = experiment: Growth inhibition of human NCI-H226 cells at 10 uM relative to control; settings: values are per cent of control; how it was run: as §1
HCC 2998 = experiment: Growth inhibition of human HCC2998 cells at 10 uM relative to control; settings: values are per cent of control; how it was run: as §1

SMILES: O=C(/C=C/c1cn(C/C=C/c2ccccc2)nn1)NO
- growth, % of control at 10 µM (M14): 1.63%
- growth, % of control at 10 µM (COLO 205): -75.7%
- growth, % of control at 10 µM (OVCAR-4): 55.7%
- inhibition at 10 µM (cells [1]): -18%
- growth, % of control at 10 µM (KM12): 8.61%
- growth, % of control at 10 µM (EKVX): 23.7%
- growth, % of control at 10 µM (NCI-H322M): 9.59%
- growth, % of control at 10 µM (SK-MEL-5): -79%
- growth, % of control at 10 µM (CAKI-1): 7.42%
- growth, % of control at 10 µM (A498): -74.4%
- growth, % of control at 10 µM (NCI-H522): 8.32%
- growth, % of control at 10 µM [2]: 26%
- growth, % of control at 10 µM (K562): -10.9%
- growth, % of control at 10 µM (Malme-3M): -28.7%
- growth, % of control at 10 µM (U-251): -89.9%
- growth, % of control at 10 µM (HOP-62): -31.7%
- growth, % of control at 10 µM (MOLT-4): -7.12%
- inhibition at 10 µM (Melanoma cell): -43%
- growth, % of control at 10 µM (UACC-62): -71.2%
- growth, % of control at 10 µM (SK-MEL-28): -15%
- growth, % of control at 10 µM (IGROV-1): -13.8%
- growth, % of control at 10 µM (MDA-MB-435): 21.3%
- inhibition at 10 µM (Leukemia cell): -6%
- growth, % of control at 10 µM (HL-60(TB)): -5.68%
- growth, % of control at 10 µM (NCI-H460): 7.36%
- growth, % of control at 10 µM (CCRF-CEM): 9.16%
- growth, % of control at 10 µM (HOP-92): -42%
- growth, % of control at 10 µM (SNB-75): 16.7%
- growth, % of control at 10 µM (SNB-19): -12.4%
- growth, % of control at 10 µM (SK-MEL-2): -51.7%
- growth percent at 10 µM (cells [3]): 8%
- growth, % of control at 10 µM (786-0): -36.1%
- growth, % of control at 10 µM (NCI-H226): 23.7%
- growth, % of control at 10 µM (HCC 2998): -1.33%

Source: ChEMBL document CHEMBL1140227, “Histone deacetylase inhibitors through click chemistry” (J Med Chem, 2008)
